Reference: ChEMBL document CHEMBL5244249, “Discovery of tofacitinib derivatives as orally active antitumor agents based on the scaffold hybridization strategy” (Eur J Med Chem, 2020)
pIC50: −log10 of the molar value. Activity calls are given as the source filed them. The calls are words filed in the database; no cut-off is given here.

Key:
[1] = system: MGC-803; experiment: Antiproliferative activity against human MGC-803 cells assessed as inhibition of cell growth incubated for 72 hrs by MTT assay; type: functional, cell-based; details: MGC-803, 72 h
How it was run: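 Antiproliferative screen in gastric cancer lines MGC-803, HGC-27 and BGC-823 by MTT assay; IC50 reported as mean ± SD.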

[2] = system: MGC-803; experiment: Cell cycle arrest in human MGC-803 cells assessed as S phase cells at 7.5 uM incubated for 24 hrs by RNase/PI staining based flow cytometric analysis (reference value: 27.1%); type: functional
[3] = system: MGC-803; experiment: Induction of apoptosis in human MGC-803 cells assessed as decrease in Mcl-1 protein expression at 5 to 10 uM incubated for 24 hrs by Western blot analysis; type: functional, cell-based; details: dose 5-10 µM
How it was run: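 After 24 h exposure of MGC-803 cells, Bcl-2, Mcl-1, Bax and cytochrome c release assessed by Western blot with band quantitation; mean ± SD from three independent experiments.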

Compound: Cc1cc(N2CC[C@@H](C)[C@@H](N(C)c3ncnc4[nH]ccc34)C2)n2nc(SCc3ccc(C(F)(F)F)cc3)nc2n1
- pIC50 [1]: 5.57
- Activity [2]: 29.36%
- Activity [3]: Active
